The source made the active and inactive calls. The calls are words filed in the database; no cut-off is given here.
Assays:
NHDF [1] = assay: Induction of apoptosis in human NHDF cells assessed as caspase 3/7 activation after 24 hrs Caspase-Glo 3/7 assay; assay type: functional, cell-based
PC-3 [2] = assay: Antiangiogenic activity in human PC3 cells xenografted in NU/NU mouse assessed as reduction vascularization at 3 mg/kg by immunohistochemistry; assay type: functional, organism-based; set-up: dose 3 mg/kg
Procedure, shortened: (§1)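 Vascularization of PC-3 flank tumors from nude mice dosed orally was assessed by immunohistochemistry with rat anti-mouse CD31 monoclonal antibody as endothelial marker. Doses were 0.3, 1 and 3 mg/kg.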

PC-3 [3] = assay: Induction of apoptosis in human PC3 cells assessed as caspase 3/7 activation after 24 hrs by Caspase-Glo 3/7 assay; assay type: functional, cell-based; conditions: PC-3, 24 h
PC-3 [4] = assay: Cytotoxicity against human PC3 cells after 72 hrs by CellTitter-Glo luminescent cell viability assay; assay type: functional, cell-based; conditions: PC-3, 72 h
NHDF [5] = assay: Cytotoxicity against human NHDF cells after 72 hrs by CellTitter-Glo luminescent cell viability assay; assay type: functional, cell-based
DU-145 [6] = assay: Cytotoxicity against human DU145 cells after 72 hrs by CellTitter-Glo luminescent cell viability assay; assay type: functional, cell-based; conditions: DU-145, 72 h
PC-3 [7] = assay: Induction of apoptosis in human PC3 cells xenografted in NU/NU mouse assessed as DNA fragmentation at 0.3 to 3 mg/kg by agarose gel electrophoresis; assay type: functional, organism-based
Procedure, shortened: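 DNA from PC-3 subcutaneous tumors of orally treated nude mice was run on an electrophoretic gel. Apoptosis was scored as a DNA ladder pattern.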

DU-145 [8] = assay: Induction of apoptosis in human DU145 cells assessed as caspase 3/7 activation after 24 hrs Caspase-Glo 3/7 assay; assay type: functional, cell-based
LNCaP [9] = assay: Induction of apoptosis in human LNCAP cells assessed as caspase 3/7 activation after 24 hrs Caspase-Glo 3/7 assay; assay type: functional, cell-based
LNCaP [10] = assay: Cytotoxicity against human LNCAP cells after 72 hrs by CellTitter-Glo luminescent cell viability assay; assay type: functional, cell-based
[11] = target: T1, Alpha-1D adrenergic receptor (Homo sapiens, UniProt P25100); assay: Displacement of [3H]prazosin from human Alpha-1D adrenoceptor expressed in CHO cells; assay type: cell-based
T1 sequence (P25100 whole entry): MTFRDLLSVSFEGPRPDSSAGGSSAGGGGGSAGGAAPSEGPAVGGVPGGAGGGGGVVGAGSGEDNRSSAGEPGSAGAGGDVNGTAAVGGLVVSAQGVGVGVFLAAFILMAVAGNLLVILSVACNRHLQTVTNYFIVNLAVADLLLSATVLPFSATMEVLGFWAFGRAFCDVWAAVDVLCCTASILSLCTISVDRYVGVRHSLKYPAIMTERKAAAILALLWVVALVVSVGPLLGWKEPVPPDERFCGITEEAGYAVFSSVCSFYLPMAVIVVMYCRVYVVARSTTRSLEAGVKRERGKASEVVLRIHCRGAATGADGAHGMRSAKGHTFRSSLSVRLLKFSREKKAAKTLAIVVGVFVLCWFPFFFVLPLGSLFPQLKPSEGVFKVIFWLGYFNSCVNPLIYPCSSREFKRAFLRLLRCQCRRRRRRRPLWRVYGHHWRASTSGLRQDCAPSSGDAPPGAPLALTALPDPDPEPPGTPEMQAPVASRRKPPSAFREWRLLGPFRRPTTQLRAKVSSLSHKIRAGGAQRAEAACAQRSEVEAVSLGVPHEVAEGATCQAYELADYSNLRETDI
Procedure, shortened: (§2)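 Radioligand competition binding used [3H]prazosin on membranes of CHO cells expressing human α1a, α1b or α1d adrenoceptor. IC50 values were converted to pKi by the Cheng-Prusoff equation. Data come from two to three experiments run in triplicate, agreeing within ±20%.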

[12] = target: T2, Alpha-1A adrenergic receptor (Rattus norvegicus) (UniProt P43140); assay: Antagonist activity at rat alpha1A adrenoceptor assessed as inhibition if norepinephrine-induced contraction of vas deference; assay type: functional
T2 sequence (whole entry): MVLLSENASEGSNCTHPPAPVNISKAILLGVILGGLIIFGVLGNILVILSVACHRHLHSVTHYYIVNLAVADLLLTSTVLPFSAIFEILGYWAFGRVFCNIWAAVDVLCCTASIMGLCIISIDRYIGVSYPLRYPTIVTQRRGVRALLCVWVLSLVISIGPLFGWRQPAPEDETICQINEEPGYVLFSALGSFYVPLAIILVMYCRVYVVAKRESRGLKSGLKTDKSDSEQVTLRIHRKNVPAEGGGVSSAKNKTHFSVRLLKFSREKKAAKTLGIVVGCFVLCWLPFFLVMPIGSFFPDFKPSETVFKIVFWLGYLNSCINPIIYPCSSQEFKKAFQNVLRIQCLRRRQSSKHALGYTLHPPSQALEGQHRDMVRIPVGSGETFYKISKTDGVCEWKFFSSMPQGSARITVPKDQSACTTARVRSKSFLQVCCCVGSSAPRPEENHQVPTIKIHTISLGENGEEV
Procedure, shortened: (§3)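 Isolated rat tissue contraction assay. The α1A response used vas deferens with (-)-noradrenaline as agonist, α1D used thoracic aorta with (-)-noradrenaline, and α1B used spleen with (-)-phenylephrine. pA2 values are means ± SEM over three antagonist concentrations, each tested at least four times. Where the Schild slope differed from unity, pKB was calculated by van Rossum at the lowest antagonist concentration giving log(CR−1) ≥0.5.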

[13] = target: T3, Alpha-1A adrenergic receptor (Homo sapiens, UniProt P35348); assay: Displacement of [3H]prazosin from human alpha1A adrenoceptor expressed in CHO cells; assay type: cell-based; procedure, shortened: as §2
T3 sequence (P35348 whole entry): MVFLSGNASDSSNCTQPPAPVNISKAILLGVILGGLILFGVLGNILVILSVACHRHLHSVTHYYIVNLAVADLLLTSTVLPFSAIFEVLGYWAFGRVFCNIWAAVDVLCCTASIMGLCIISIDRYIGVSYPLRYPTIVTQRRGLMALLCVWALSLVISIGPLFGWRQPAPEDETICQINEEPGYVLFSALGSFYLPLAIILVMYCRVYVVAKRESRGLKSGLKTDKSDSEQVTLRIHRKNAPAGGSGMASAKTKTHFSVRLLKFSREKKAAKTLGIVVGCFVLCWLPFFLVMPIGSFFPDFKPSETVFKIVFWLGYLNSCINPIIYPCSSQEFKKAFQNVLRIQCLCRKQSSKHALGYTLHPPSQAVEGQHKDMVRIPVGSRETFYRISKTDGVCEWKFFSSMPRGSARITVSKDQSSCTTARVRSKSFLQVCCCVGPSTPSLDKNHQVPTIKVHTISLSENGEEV

[14] = target: T4, Alpha-1B adrenergic receptor (Homo sapiens, UniProt P35368); assay: Displacement of [3H]prazosin from human Alpha-1B adrenoceptor expressed in CHO cells; assay type: cell-based; procedure, shortened: as §2
T4 sequence (P35368 whole entry): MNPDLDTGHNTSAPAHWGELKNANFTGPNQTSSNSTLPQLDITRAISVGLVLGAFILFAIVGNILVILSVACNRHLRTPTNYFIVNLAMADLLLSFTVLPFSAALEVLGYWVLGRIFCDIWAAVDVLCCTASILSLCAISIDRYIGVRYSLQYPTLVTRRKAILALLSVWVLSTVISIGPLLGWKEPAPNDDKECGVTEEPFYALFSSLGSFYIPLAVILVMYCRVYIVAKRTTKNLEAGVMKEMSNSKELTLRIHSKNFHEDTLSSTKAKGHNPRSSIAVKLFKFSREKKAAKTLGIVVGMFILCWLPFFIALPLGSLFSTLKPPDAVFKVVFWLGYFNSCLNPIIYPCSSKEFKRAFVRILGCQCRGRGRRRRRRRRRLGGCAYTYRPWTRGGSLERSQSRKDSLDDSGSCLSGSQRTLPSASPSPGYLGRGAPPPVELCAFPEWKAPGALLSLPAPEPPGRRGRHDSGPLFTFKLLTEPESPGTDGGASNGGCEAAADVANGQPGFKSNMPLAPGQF

[15] = target: T5, Alpha-1D adrenergic receptor (Rattus norvegicus) (UniProt P23944); assay: (§4) Antagonist activity at rat Alpha-1D adrenoceptor assessed as inhibition if norepenephrine-induced contraction of thoracic aorta; assay type: functional, tissue-based; procedure, shortened: as §3
T5 sequence (whole entry): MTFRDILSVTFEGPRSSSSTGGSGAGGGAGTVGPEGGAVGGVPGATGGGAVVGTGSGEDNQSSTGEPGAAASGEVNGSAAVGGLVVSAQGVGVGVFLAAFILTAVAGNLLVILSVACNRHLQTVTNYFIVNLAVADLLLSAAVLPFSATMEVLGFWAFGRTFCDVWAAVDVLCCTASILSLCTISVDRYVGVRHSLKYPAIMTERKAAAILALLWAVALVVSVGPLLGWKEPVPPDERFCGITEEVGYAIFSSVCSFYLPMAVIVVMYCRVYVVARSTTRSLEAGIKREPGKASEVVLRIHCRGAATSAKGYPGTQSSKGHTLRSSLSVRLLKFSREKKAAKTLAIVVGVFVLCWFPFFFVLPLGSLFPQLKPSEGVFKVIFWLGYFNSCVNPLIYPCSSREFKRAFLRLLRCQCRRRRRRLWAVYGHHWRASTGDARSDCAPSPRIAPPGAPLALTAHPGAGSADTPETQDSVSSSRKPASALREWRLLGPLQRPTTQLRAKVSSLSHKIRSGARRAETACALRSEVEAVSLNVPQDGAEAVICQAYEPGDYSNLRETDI

[16] = target: T6, Alpha-1B adrenergic receptor (Rattus norvegicus) (UniProt P15823); assay: Antagonist activity at rat Alpha-1B adrenoceptor assessed as inhibition if phenylephrine-induced contraction of spleen; assay type: functional, tissue-based; procedure, shortened: as §3
T6 sequence (whole entry): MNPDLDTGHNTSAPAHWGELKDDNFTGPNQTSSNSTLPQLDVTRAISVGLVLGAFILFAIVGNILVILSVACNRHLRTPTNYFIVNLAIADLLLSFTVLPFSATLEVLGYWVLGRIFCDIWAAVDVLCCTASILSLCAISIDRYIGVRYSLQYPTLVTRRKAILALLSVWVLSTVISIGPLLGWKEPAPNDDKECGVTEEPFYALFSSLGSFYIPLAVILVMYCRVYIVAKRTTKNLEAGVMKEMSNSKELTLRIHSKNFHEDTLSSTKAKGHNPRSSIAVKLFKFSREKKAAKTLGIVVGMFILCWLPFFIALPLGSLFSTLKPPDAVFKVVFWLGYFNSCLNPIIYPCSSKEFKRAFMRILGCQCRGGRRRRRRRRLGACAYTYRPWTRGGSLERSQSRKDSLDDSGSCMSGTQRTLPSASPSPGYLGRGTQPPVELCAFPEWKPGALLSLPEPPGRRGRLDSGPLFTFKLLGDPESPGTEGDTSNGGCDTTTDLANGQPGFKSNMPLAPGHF

PC-3 [17] = assay: Antiangiogenic activity in human PC3 cells xenografted in NU/NU mouse assessed as reduction vascularization at 0.3 mg/kg by immunohistochemistry; assay type: functional, organism-based; set-up: dose 0.3 mg/kg; procedure, shortened: as §1
PC-3 [18] = assay: Antiangiogenic activity in human PC3 cells xenografted in NU/NU mouse assessed as reduction vascularization at 1 mg/kg by immunohistochemistry; assay type: functional, organism-based; set-up: dose 1 mg/kg; procedure, shortened: as §1
PC-3 [19] = assay: Antitumor activity against human PC3 cells xenografted in NU/NU mouse at 0.3 mg/kg, po after 21 days relative to control; assay type: functional
Procedure, shortened: (§5)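 Male nude mice carried subcutaneous left-flank tumors from injected PC-3 cells. Drug was given orally once daily for 21 consecutive days. There were five groups of six mice, treated and control. Tumor growth is reported as mean ± SEM, analysed by ANOVA and Student t-test against control.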

PC-3 [20] = assay: Antitumor activity against human PC3 cells xenografted in NU/NU mouse after 21 days; assay type: functional; procedure, shortened: as §5
[21] = target: T7, Alpha-1D adrenergic receptor (Rattus norvegicus, UniProt P23944); assay: as §4; assay type: functional, tissue-based; conditions: read-out: pA2 (converted); procedure, shortened: as §3
T7 sequence (P23944 whole entry): T5 sequence (whole entry)

EC50 (NHDF [1]) [µM]	EC50 (PC-3 [3]) [µM]	Ki [11] [µM]	pKb [12]	Ki [13] [µM]	Ki [14] [µM]	pKb [16]	SMILES	Activity (PC-3 [2])	EC50 (PC-3 [4]) [µM]	IC50 (PC-3 [4]) [µM]	EC50 (NHDF [5]) [µM]	IC50 (NHDF [5]) [µM]	EC50 (DU-145 [6]) [µM]	IC50 (DU-145 [6]) [µM]	Activity (PC-3 [7])	IC50 (LNCaP [10]) [µM]	also measured
40.4	> 100	–	–	–	–	–	COc1cc2nc(N3CCN(C(=O)C4COc5ccccc5O4)CC3)nc(N)c2cc1OC (centres undefined) [DOXAZOSIN]	Active	> 100	38.6	40.4	43	> 100	37.4	Active	28.1	EC50 (DU-145 [8]; Homo sapiens, DU-145, 24 h): > 100 µM; EC50 (LNCaP [9]; Homo sapiens, LNCaP, 24 h, read-out: EC50): 100 µM
10	10	0.0263	5.88	0.0813	0.0224	7.14	COc1cc2nc(N3CCN(C(=O)C4COc5ccccc5O4)[C@H]4CCCC[C@@H]43)nc(N)c2cc1OC (relative stereo)	–	–	> 10	–	> 10	–	> 10	–	9.75	EC50 (DU-145 [8]; du-145): 10 µM; EC50 (LNCaP [9]; lncap): 10 µM; pKb [15]: 6.88
> 10	1.86	0.00017	7.21	0.00282	0.000417	8.3	COc1cc2nc(N3CCN(C(=O)C4COc5ccccc5O4)[C@H]4CCCC[C@H]43)nc(N)c2cc1OC (relative stereo) [CYCLODOXAZOSIN]	Active	1.86	0.85	> 10	1.46	2.6	0.96	Active	0.57	Activity (PC-3 [17]): Active; Activity (PC-3 [18]): Active; Activity (PC-3 [19]): 21%; Activity (PC-3 [20]): Dose-dependent effect; Kb [21]: 0.0407 µM; EC50 (LNCaP [10]): 1.42 µM

Reference: ChEMBL document CHEMBL1151946, “Doxazosin-related alpha1-adrenoceptor antagonists with prostate antitumor activity” (J Med Chem, 2009)
